Shown are actives, neighbours in structure and some others; about 2.3% of the full set was active somewhere.
CRFR2-BP ag = agonists of CRF-BP/CRF-R2 complex, primary screen, cell-based, HEK293, calcium dye fluorescence, uHTS; CRF-binding protein / CRF receptor 2 complex (human); calcium dye fluorescence (FLIPR); percent of saturating CRF peptide response; activation, % at 13.2 µM; actives 0.46% (n = 350,000); AID 588473, 2011;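 active = activation of at least 50%, plus an integration ratio under a set limit after plate pattern correction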;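 also: plate controls were neutral control wells without compound for no effect and CRF at EC100 for full effect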
CRFBP-R2 block = antagonists of CRF-BP/CRF-R2 complex, primary screen, cell-based, HEK293, calcium dye fluorescence, uHTS; CRF-induced calcium fluorescence; inhibition, % at 11.8 µM; actives 0.59% (n = 350,000);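 active = inhibition of the ligand-induced calcium signal above about 50% at the single tested concentration, limit read from the data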
HNF4A DNA FP = change in binding of human HNF4A to DNA, primary screen, biochemical, fluorescence polarization, FITC-DNA; 1 h; activity change, % at 10 µM; actives 0.3% (n = 360,000); in the data active = activity change above about 30%, passing the limit was not always enough
CSN inh = inhibitors of CSN-mediated cullin deneddylation, primary screen, biochemical, fluorescence polarization, uHTS; Purified CSN, SCF-Nedd8-OG deneddylation; inhibition, % at 12.5 µM; actives 0.38% (n = 360,000); AID 651999, 2013;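 active = pattern-corrected inhibition above about 35%, with an unprinted fluorescence ratio check between 0.5 and 1.5, limit read from the data, passing the limit was not always enough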;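 also: 0% = enzyme with substrate and 100% = substrate without enzyme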
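Schedule: reaction 90 min, room temperature / Assay system: HEK293T-derived human Csn5 enzyme / Input: Csn5 at 0.24 nM final / Measure: inhibition of Csn5 cleavage, % / Control set: substrate-only high control, full reaction low control / Technique: fluorescence polarization of the substrate / Buffer or medium: Tris/NaCl/DTT buffer, pH 7.5 / Reagent: SCFSkp2-Nedd8OG substrate at 10 nM final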
TPT1 inh = Candida albicans TPT1 enzyme inhibitors, primary screen, biochemical, fluorescence polarization; tRNA 2'-phosphotransferase TPT1 (Candida albicans SC5314); AID 1962, 2009; recombinant caTPT1, FP RNA substrate dephosphorylation; inhibition, % at 5 µM; actives 0.81% (n = 300,000);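 active = inhibition above the mean of all tested compounds plus 3 SD, set per screening campaign, cut at about 24% in these data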;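 also: plate controls were DMSO alone for no effect and ferristatin control at 100 nM for full effect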
Rpn11 block = Rpn11 (PSMD14) deubiquitinase inhibitors, primary screen, biochemical, fluorescence polarization, uHTS. 26S proteasome non-ATPase regulatory subunit 14 (Homo sapiens), O00487. human 26S proteasome, Ub4-pepOG fluorescence polarization; 20S core pre-blocked with epoxomicin. calls only at 20 µM. actives 0.59% (n = 360,000). AID 588493, 2011;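 active = inhibition at 20 µM, scaled to each plate's controls, above about 33%, limit read from the data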
TPT1 inh confirm = Candida albicans TPT1 inhibitors, confirmation, biochemical, fluorescence polarization, triplicate. shares compounds with TPT1 inh. recombinant caTPT1, RNase T1 coupled. inhibition, % at 5 µM. actives 74% (n = 2,400). AID 2149, 2009;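 active = inhibition above the primary screen limit, the mean inhibition of all tested compounds plus 3 SD, cut at about 25% in these data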
RNase T1 inh = RNase T1 inhibitors, counter-screen for TPT1 inhibitor project, biochemical, fluorescence polarization; shares compounds with TPT1 inh; RNase T1 cleavage, 1536-well; inhibition, % at 5 µM; actives 83% (n = 2,400); AID 2153, 2009;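 active = inhibition above the solvent-only control well mean plus 3 SD, limit set per screening run, cut at about 23% in these data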;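 also: plate controls were DMSO wells with enzyme for no effect and wells without RNase T1 for full effect; inhibitors block cleavage so intact labeled substrate keeps polarization high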
Rpn11 confirm = Rpn11 (PSMD14) deubiquitinase inhibitors, confirmation, biochemical, fluorescence polarization, single concentration; purified human 26S proteasome, Ub4-pepOG fluorescence polarization; proteasome pretreated with epoxomicin; shares compounds with Rpn11 block; inhibition, % at 20 µM; actives 29% (n = 1,900)
MMP-2 counter-1 = MMP-2 enzyme inhibition, confirmation, counter-screen for RPN11 inhibitor project, biochemical, fluorescence, single concentration; shares compounds with Rpn11 block; recombinant MMP-2, FRET peptide cleavage fluorescence; inhibition, % at 20 µM; actives 4% (n = 1,900);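 also: human MMP-2 activated beforehand with APMA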
Target sequence (P08253 whole entry, looked up): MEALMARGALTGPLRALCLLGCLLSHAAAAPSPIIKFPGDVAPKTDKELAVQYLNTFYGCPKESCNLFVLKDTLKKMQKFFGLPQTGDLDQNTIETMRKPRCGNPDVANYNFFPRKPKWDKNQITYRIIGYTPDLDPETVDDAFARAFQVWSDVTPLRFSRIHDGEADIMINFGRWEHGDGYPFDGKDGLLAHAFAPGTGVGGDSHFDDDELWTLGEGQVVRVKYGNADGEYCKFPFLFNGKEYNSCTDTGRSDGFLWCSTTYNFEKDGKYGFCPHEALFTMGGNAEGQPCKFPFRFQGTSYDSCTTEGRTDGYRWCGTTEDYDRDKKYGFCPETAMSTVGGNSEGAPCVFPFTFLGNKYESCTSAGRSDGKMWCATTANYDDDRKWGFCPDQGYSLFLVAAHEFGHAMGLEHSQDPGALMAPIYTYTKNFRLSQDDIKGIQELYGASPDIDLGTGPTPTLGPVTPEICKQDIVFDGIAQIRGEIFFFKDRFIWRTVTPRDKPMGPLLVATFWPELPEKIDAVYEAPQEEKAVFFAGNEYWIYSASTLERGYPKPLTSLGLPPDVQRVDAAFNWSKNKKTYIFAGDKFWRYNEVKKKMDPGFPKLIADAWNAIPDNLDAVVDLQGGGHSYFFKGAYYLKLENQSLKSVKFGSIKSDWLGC
Thrombin FP = bovine thrombin protease inhibition, confirmation, counter-screen for Rpn11 inhibitor project, biochemical, fluorescence polarization, single concentration. AID 602333, 2012. actives 13% (n = 1,900). bovine thrombin cleavage of Ub4-pepOG. shares compounds with Rpn11 block. inhibition, % at 20 µM;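 active = mean inhibition at least 40% at 20 µM, or signal 3 deviations below plate average, so some actives read negative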;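 also: plate controls were thrombin with DMSO for no effect and buffer wells lacking thrombin for full effect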
CSN deneddyl val = Csn5 deneddylation inhibitors, confirmation, biochemical, fluorescence polarization, single concentration, SCF-Nedd8OG substrate; shares compounds with CSN inh; Csn5 deneddylation of SCF-Nedd8OG, 90 min; inhibition, % at 16.6 µM; actives 62% (n = 540); in the data active = inhibition above about 50%;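 also: 0% = DMSO with enzyme and 100% = no enzyme wells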
MMP-2 counter-2 = MMP-2 protease inhibition counter-screen, confirmation, counter-screen for CSN deneddylation inhibitor project, biochemical, fluorescence, single concentration; shares compounds with CSN inh; recombinant MMP-2, FRET substrate fluorescence, 60 min; inhibition, % at 16.6 µM; actives 33% (n = 540); AID 720655, 2013;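 active = corrected plate-normalized z-score of 5 or more, or -5 or less, or inhibition of 15% or more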;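 also: plate controls were DMSO wells with enzyme for no effect and buffer wells lacking MMP-2 for full effect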
Thrombin cntr = thrombin (bovine) inhibition, counter-screen for CSN hits; AID 720656; inhibition, % at 16.6 µM; shares compounds with CSN inh; actives 49% (n = 540); bovine thrombin cleavage of Ub4-pepOG, fluorescence polarization;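 active = inhibition at or above a set limit, with a fluorescence interference ratio between 0.5 and a set maximum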
Active calls of the source: *; i = inactive; · = not tested or not shown; + = active, no number. Rule as the data show it, unless noted: active = inhibition above about 40%; inactive = the rest.

SMILES	CRFR2-BP ag	CRFBP-R2 block	HNF4A DNA FP	CSN inh	TPT1 inh	Rpn11 block	TPT1 inh confirm	RNase T1 inh	CSN deneddyl val	MMP-2 counter-2	Thrombin cntr	others
COc1cc(/C=C2\SC(=S)N(C(C(=O)O)c3ccccc3)C2=O)ccc1O (stereo unspecified)	53*	-51	23	39*	27*	+	28*	41*	73*	6	61*	Rpn11 confirm=56*;MMP-2 counter-1=-15;Thrombin FP=73*
Cc1cc(/C=C2/SC(=S)N(c3cccc(Cl)c3)C2=O)c(C)n1-c1cccnc1	26	-33	43*	47*	114*	i	88*	99*	128*	-1	8
CCN1/C(=C/c2ccc3cc(C)ccc3[n+]2CC)Sc2ccccc21	155*	-109	119*	72*	84*	·	97*	103*	66*	-23*	-61
COc1ccccc1CN(C)C(=O)c1cc(-c2cc(OC)c(OC)c(OC)c2)nc2ccccc12	0	-13	-1	-3	2	i	·	·	·	·	·
O=C(NCCCN1CCOCC1)c1c(F)cccc1F	-2	-8	0	0	-3	i	·	·	·	·	·
Cc1cc(/C=N/Nc2ccc([N+](=O)[O-])cn2)c(C)n1-c1ccc(C(=O)O)cc1	-2	-28	16	53*	54*	i	68*	79*	90*	13	2
CC(C)(C)OC(=O)NCc1ccc(NC(=O)c2nc[nH]c2C(=O)NCCCCNC(=O)c2[nH]cnc2C(=O)Nc2ccc(CNC(=O)OC(C)(C)C)cc2)cc1	6	16	27	6	·	i	·	·	·	·	·
CCOc1cc(/C=C2\SC(=S)N(C(C(=O)O)c3ccccc3)C2=O)ccc1O (stereo unspecified)	36	-26	25	41*	45*	+	48*	61*	81*	1	55*	Rpn11 confirm=63*;MMP-2 counter-1=13;Thrombin FP=72*
CCCN1CCc2c(sc(NC(=O)c3ccc(S(=O)(=O)N(C)c4ccccc4)cc3)c2C(=O)NC)C1	63*	-63	67*	42*	104*	·	110*	118*	179*	-1	12
N#C/C(=C\c1ccc(N2CCCCC2)o1)C(N)=O	36	-25	168	106*	+	·	171*	164*	198*	-10	15
Cc1cc(C)c2c(N)c(C(=O)c3ccc(Cl)cc3)sc2n1	0	19	1	-9	-3	i	·	·	·	·	·
Cc1ccc2nc(/C(C#N)=C/c3ccc(O)c(O)c3)[nH]c2c1	39	-75	19	59*	56*	·	77*	84*	50*	-1	62*
O=C(c1ccc2c3c(cccc13)CC2)C1CCCN(C(=O)c2cccnc2)C1 (stereo unspecified)	0	5	1	0	1	i	·	·	·	·	·
CCc1ccc(Nc2n[n+](-c3ccccc3)c(-c3ccc(N(CC)CC)cc3)s2)cc1	67*	-101	175	91*	105*	·	115*	112*	13	-79*	-84
Cc1cccc(CC2CC(=O)N(c3ncccn3)C2=O)c1 (stereo unspecified)	2	-6	0	-5	-3	i	·	·	·	·	·
COc1ccc(CC(=O)Nc2ccc(S(=O)(=O)Nc3ncccn3)cc2)cc1	-2	6	5	-1	2	i	·	·	·	·	·
Cc1cc(S(=O)(=O)Nc2ccc(C(=O)NCC3(N4CCCCC4)CCCCC3)cc2)ccc1F	-1	-10	0	0	0	i	·	·	·	·	·
COc1ccc(-c2csc(N3CCN(c4cc5c(cc4Cl)nc(-c4ccncc4)n5CCOCCO)CC3)n2)cc1	-1	0	12	-4	22	i	·	·	·	·	·
CCN1CCc2c(sc(NC(=O)c3cc4ccccc4cc3OC)c2C(N)=O)C1	4	-12	37*	38*	46*	+	40*	46*	56*	-3	9	Rpn11 confirm=75*;MMP-2 counter-1=-38;Thrombin FP=39
Cc1occc1C(=O)/C(C#N)=C/c1ccc(O)c(Br)c1	48	-35	15	40*	113*	+	169*	161*	41	-25	57*	Rpn11 confirm=116*;MMP-2 counter-1=-24;Thrombin FP=101*
CCC(C)n1c(NC(=O)c2ccccc2)c(C#N)c2nc3ccccc3nc21 (stereo unspecified)	3	-28	33*	50*	117*	·	80*	85*	156*	-12	54*
CSCCCNC(=S)Nc1ccc(N2CCOCC2)cc1	3	-11	0	1	-3	i	·	·	·	·	·
